ChEMBL document CHEMBL4411287, “Discovery and optimization of a series of 3-substituted indazole derivatives as multi-target kinase inhibitors for the treatment of lung squamous cell carcinoma” (Eur J Med Chem, 2019)

Tests used:
[1] = AUC (0 to infinity) in ICR(CD-1) mouse at 10 mg/kg, po administered via gavage by triple quadrupole mass spectrometric analysis; assay type: ADME, organism-based; parameters: dose 10 mg/kg, route oral, time infinity; settings: in vivo
Summary of the method: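 Oral gavage at 1 mg/mL in 1% Tween80/water to male ICR mice (18-22 g, n=3). Plasma sampled at 0.25, 0.5, 1, 2, 4, 8 and 24 h, protein precipitated with methanol:acetonitrile (1:1) containing internal standard, and quantified by UPLC-triple quadrupole MS. AUC and MRT were taken from per-animal time-concentration curves. Cmax is the maximum plasma level and Tmax the time to reach it.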

[2] = molecular target: Tyrosine-protein kinase ABL1 (Homo sapiens) (UniProt P00519); assay: Inhibition of ABL (unknown origin) at 1000 nM relative to control
[3] = molecular target: ALK tyrosine kinase receptor (Homo sapiens) (UniProt Q9UM73); assay: Inhibition of ALK (unknown origin) at 1000 nM relative to control
[4] = molecular target: Tyrosine-protein kinase BTK (Homo sapiens) (UniProt Q06187); assay: Inhibition of BTK (unknown origin) at 1000 nM relative to control
[5] = molecular target: Mitogen-activated protein kinase 1 (Homo sapiens) (UniProt P28482); assay: Inhibition of ERK2 (unknown origin) at 1000 nM relative to control
[6] = molecular target: Tyrosine-protein kinase BTK (Homo sapiens) (UniProt Q06187); assay: Inhibition of BTK (unknown origin) at 100 nM relative to control
[7] = molecular target: Receptor tyrosine-protein kinase erbB-2 (Homo sapiens) (UniProt P04626); assay: Inhibition of ErbB2 (unknown origin) at 100 nM relative to control
Summary of the method: (§1)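 Purified recombinant kinase domains run in ELISA on precoated poly(Glu,Tyr) 4:1 (20 µg/mL) with 10 µM ATP in 50 mM HEPES pH 7.4, 50 mM MgCl2, 0.5 mM MnCl2, 0.2 mM Na3VO4, 1 mM DTT; 1% DMSO control; 60 min at 37 °C. Phosphotyrosine read by PY99 antibody, HRP anti-mouse IgG, OPD/H2O2 at 490 nm; inhibition = [1−A490/A490control]×100%; two separate experiments.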

[8] = molecular target: Ephrin type-A receptor 2 (Homo sapiens) (UniProt P29317); assay: Inhibition of EPH-A2 (unknown origin) at 100 nM relative to control; summary of the method: as §1
[9] = molecular target: T1, Ephrin type-B receptor 2 (Homo sapiens) (UniProt P29323); assay: Inhibition of EPH-B2 (unknown origin) at 100 nM relative to control; summary of the method: as §1
T1 sequence (whole entry): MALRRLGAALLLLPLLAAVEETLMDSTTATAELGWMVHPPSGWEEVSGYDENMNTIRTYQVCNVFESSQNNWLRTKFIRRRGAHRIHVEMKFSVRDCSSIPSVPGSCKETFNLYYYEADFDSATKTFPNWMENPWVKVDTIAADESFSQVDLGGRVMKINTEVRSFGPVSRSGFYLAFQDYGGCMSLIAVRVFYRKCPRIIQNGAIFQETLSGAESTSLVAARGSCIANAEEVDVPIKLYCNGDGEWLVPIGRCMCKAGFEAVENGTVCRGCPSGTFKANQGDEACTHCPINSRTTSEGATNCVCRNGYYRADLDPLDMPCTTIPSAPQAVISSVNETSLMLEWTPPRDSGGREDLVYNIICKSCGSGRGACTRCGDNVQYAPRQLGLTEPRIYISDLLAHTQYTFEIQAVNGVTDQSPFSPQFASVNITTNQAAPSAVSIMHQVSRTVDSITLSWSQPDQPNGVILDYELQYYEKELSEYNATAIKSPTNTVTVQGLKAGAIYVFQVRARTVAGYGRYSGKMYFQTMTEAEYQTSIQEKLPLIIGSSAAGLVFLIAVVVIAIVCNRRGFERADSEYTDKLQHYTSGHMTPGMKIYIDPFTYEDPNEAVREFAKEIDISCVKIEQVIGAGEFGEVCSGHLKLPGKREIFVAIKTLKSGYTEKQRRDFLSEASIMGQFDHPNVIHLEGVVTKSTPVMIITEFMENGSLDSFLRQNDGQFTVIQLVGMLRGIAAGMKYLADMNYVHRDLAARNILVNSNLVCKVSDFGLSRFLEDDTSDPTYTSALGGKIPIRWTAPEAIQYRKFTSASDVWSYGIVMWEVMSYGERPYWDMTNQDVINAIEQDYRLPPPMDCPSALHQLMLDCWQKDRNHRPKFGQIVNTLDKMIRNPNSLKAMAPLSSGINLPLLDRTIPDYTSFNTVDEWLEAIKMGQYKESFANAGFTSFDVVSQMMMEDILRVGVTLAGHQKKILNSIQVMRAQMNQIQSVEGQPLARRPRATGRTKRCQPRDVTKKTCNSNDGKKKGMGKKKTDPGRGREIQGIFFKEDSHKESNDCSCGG

[10] = molecular target: Hepatocyte growth factor receptor (Homo sapiens) (UniProt P08581); assay: Inhibition of c-Met (unknown origin) at 10 nM relative to control
Summary of the method: (§2)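 ELISA with purified recombinant kinase on plates precoated with poly(Glu,Tyr) 4:1 at 20 µg/mL. ATP 10 µM in HEPES pH 7.4 buffer with MgCl2, MnCl2, Na3VO4 and DTT. Run 60 min at 37 °C. Detected with anti-phosphotyrosine PY99, HRP secondary antibody and o-phenylenediamine, read at 490 nm. Inhibition % = [1 − A490/A490 control]×100. 1% DMSO as negative control.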

[11] = molecular target: Proto-oncogene tyrosine-protein kinase Src (Homo sapiens) (UniProt P12931); assay: Inhibition of c-Src (unknown origin) at 10 nM relative to control; summary of the method: as §2
[12] = molecular target: Cyclin-dependent kinase 4 (Homo sapiens) (UniProt P11802); assay: Inhibition of CDK4 (unknown origin) at 10 nM relative to control
[13] = molecular target: Cyclin-dependent kinase 6 (Homo sapiens) (UniProt Q00534); assay: Inhibition of CDK6 (unknown origin) at 10 nM relative to control
[14] = molecular target: Epidermal growth factor receptor (Homo sapiens) (UniProt P00533); assay: Inhibition of EGFR (unknown origin) at 10 nM relative to control
[15] = molecular target: Tyrosine-protein kinase JAK1 (Homo sapiens) (UniProt P23458); assay: Inhibition of JAK1 (unknown origin) at 10 nM relative to control; summary of the method: as §1
[16] = molecular target: Platelet-derived growth factor receptor alpha (Homo sapiens) (UniProt P16234); assay: Inhibition of PDGFR-alpha (unknown origin) at 10 nM relative to control; summary of the method: as §1
[17] = molecular target: Vascular endothelial growth factor receptor 1 (Homo sapiens) (UniProt P17948); assay: Inhibition of VEGFR1 (unknown origin) at 10 nM relative to control; summary of the method: as §2
[18] = molecular target: Vascular endothelial growth factor receptor 2 (Homo sapiens) (UniProt P35968); assay: Inhibition of VEGFR2 (unknown origin) at 10 nM relative to control; summary of the method: as §2
[19] = Antiproliferative activity against human UM-UC-14 cells harboring FGFR3 mutation after 72 hrs by CCK8 assay; assay type: functional, cell-based; settings: UMUC14, 72 h
Summary of the method: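 Cells seeded at low density in growth medium and compounds added the next day. Incubated 72 h, then proliferation read by sulforhodamine B, MTT or CCK-8. IC50 obtained by four-parameter concentration-response curve fitting.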

Sequence of Tyrosine-protein kinase BTK (Homo sapiens) (Q06187 whole entry): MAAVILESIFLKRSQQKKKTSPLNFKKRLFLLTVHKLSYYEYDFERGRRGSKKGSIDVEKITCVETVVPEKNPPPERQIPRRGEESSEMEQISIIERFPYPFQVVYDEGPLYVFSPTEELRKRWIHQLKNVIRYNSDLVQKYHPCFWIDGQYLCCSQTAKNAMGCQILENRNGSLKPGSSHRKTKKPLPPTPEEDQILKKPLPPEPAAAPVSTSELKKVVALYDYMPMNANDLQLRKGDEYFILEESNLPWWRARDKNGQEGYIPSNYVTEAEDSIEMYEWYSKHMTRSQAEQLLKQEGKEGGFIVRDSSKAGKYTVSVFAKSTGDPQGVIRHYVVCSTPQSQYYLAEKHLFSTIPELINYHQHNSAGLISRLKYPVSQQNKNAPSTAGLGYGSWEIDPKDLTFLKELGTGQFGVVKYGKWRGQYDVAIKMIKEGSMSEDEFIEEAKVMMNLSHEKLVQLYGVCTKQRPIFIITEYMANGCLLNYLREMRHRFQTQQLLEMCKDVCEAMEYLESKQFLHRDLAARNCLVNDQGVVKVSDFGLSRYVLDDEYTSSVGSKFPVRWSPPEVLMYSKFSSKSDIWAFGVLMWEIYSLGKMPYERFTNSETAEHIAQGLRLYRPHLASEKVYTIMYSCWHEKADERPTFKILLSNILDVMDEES
Sequence of Proto-oncogene tyrosine-protein kinase Src (Homo sapiens) (P12931 2-536 limits assumed): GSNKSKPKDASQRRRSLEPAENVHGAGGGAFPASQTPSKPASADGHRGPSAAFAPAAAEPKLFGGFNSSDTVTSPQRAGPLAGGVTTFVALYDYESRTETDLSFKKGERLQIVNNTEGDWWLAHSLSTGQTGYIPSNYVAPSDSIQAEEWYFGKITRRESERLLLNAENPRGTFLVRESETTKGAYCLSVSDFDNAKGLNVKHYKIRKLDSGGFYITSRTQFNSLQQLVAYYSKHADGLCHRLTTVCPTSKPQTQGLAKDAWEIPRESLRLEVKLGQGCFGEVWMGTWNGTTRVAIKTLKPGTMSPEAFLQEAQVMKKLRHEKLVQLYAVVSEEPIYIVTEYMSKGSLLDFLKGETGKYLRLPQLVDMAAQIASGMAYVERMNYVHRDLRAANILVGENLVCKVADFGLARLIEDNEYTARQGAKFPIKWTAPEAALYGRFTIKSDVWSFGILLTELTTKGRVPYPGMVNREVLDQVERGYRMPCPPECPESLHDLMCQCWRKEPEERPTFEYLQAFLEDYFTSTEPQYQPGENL
Sequence of Cyclin-dependent kinase 4 (Homo sapiens) (P11802 whole entry): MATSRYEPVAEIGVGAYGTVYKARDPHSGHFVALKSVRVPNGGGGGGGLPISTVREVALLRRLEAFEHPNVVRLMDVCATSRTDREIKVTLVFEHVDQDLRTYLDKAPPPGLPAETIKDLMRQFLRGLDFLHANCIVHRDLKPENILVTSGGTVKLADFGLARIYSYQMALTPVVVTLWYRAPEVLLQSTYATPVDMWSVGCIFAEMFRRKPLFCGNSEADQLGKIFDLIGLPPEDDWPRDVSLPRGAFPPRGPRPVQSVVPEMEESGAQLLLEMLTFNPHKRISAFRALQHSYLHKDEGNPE
Sequence of Mitogen-activated protein kinase 1 (Homo sapiens) (P28482 whole entry): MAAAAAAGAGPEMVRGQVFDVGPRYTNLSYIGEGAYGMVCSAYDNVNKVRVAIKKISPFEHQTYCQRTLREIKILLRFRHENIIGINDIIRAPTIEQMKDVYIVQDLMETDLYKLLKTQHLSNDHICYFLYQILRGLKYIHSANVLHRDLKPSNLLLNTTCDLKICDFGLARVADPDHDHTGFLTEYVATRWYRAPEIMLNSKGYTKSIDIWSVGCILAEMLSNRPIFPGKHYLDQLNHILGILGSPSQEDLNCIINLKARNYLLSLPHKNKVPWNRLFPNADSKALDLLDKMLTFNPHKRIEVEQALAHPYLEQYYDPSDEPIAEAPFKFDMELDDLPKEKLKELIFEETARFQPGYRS
Sequence of Ephrin type-A receptor 2 (Homo sapiens) (P29317 whole entry): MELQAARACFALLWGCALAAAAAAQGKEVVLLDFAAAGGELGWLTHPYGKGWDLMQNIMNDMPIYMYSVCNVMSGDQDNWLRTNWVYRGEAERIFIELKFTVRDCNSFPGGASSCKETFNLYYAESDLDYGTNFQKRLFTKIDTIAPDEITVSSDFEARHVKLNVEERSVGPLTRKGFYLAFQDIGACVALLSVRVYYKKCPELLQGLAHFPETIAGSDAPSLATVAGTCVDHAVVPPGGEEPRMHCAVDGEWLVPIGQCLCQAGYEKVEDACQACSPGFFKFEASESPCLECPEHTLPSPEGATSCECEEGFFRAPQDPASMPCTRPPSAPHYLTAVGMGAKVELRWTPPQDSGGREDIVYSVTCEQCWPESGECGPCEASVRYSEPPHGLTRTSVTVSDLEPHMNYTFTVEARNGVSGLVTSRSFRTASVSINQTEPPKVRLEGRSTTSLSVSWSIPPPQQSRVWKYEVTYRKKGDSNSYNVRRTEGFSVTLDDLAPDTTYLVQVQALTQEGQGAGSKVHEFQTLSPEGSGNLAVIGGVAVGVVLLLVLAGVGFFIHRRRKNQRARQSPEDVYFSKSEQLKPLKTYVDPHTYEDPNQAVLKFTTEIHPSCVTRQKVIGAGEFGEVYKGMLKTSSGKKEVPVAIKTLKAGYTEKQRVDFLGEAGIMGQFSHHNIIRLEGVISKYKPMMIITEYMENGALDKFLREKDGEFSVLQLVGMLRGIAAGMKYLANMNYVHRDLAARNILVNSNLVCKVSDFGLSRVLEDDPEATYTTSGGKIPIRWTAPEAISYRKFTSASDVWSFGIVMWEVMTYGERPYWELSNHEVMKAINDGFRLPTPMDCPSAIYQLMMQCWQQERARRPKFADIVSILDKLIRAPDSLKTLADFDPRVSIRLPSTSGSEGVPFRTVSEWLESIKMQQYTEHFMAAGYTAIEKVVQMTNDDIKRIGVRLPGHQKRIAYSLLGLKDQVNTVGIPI
Sequence of Cyclin-dependent kinase 6 (Homo sapiens) (Q00534 whole entry): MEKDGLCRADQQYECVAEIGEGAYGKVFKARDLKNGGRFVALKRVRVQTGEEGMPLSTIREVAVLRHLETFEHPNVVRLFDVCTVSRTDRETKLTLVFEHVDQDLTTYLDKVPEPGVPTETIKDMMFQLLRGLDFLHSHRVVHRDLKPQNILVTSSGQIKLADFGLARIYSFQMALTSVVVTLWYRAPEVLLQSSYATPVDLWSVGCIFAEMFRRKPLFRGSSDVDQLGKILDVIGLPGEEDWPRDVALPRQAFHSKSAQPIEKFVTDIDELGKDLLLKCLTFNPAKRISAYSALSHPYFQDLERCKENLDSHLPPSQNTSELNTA
Sequence of Tyrosine-protein kinase JAK1 (Homo sapiens) (P23458 whole entry): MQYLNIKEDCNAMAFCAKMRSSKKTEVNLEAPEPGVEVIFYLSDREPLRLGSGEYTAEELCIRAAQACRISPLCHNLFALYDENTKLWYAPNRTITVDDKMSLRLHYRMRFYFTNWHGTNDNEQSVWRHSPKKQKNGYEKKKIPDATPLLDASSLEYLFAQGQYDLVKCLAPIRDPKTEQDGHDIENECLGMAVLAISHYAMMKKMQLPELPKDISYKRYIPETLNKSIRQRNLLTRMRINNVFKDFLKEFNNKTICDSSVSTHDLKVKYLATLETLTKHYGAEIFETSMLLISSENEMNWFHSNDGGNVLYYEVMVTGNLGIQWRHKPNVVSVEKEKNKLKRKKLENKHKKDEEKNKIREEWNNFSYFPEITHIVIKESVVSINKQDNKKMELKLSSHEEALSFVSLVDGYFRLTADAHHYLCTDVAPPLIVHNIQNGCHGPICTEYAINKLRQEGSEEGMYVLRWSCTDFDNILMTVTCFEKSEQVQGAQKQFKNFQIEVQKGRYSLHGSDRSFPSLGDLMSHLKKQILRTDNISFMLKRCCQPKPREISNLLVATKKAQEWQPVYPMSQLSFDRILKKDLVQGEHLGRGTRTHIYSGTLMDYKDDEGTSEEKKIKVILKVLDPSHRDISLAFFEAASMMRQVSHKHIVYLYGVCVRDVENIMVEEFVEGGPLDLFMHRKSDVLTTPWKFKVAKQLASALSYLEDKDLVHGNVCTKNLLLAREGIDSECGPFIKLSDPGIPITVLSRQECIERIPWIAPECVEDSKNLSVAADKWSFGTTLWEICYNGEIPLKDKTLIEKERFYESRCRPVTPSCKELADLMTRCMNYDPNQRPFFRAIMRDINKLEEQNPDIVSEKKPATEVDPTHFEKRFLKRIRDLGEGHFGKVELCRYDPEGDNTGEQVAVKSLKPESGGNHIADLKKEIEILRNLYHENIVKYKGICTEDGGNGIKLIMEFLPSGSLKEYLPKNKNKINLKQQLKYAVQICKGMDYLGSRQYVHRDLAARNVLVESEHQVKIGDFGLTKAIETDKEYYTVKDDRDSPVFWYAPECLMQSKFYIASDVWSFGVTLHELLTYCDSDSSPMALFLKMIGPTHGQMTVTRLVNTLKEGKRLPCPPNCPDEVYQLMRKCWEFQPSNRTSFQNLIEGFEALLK

AUC(0-inf) [1]: 7680 ng·h/mL
inhibition [2]: 100%
inhibition [3]: 93.5%
inhibition [4]: 80.9%
inhibition [5]: 2.7%
inhibition [6]: 47.1%
inhibition [7]: 5.6%
inhibition [8]: 100%
inhibition [9]: 76.7%
inhibition [10]: 0.2%
inhibition [11]: 64.5%
inhibition [12]: 4.4%
inhibition [13]: 0.5%
inhibition [14]: 10%
inhibition [15]: 0.2%
inhibition [16]: 59.7%
inhibition [17]: 25.8%
inhibition [18]: 90.1%
SMILES: Cc1ccc(C(=O)Nc2cccc(C(F)(F)F)c2)cc1-c1ccc2c(-c3cnn(C4CC4)c3)n[nH]c2c1
IC50 [19]: 0.307 µM
